Test system: MS2 coat protein
Assay: apparent Kd, MS2 coat protein; higher = weaker binding; RNA-MaP array; FMN 200 µM where present
Procedure, shortened: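 Apparent Kd: the median of filtered binding-curve fits from single clusters. Designs were transcribed on Illumina sequencing-chip clusters by stalled E. coli RNA polymerase and titrated with SNAP-549-labelled MS2 coat protein from 0.7 or 1.5 nM, doubling to 3 µM, in 100 mM Tris-HCl pH 7.5, 80 mM KCl, 4 mM MgCl2, BSA, DTT, yeast tRNA and Tween-20. Each series ran without and then with constant ligand, and green signal was normalised to red-channel RNA signal and control-cluster median Fmax.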

[1] = designed as: OFF switch for flavin mononucleotide, no ligand
[2] = ligand present: flavin mononucleotide, designed as: OFF switch for flavin mononucleotide
[3] = designed as: ON switch for flavin mononucleotide, no ligand
[4] = ligand present: flavin mononucleotide, designed as: ON switch for flavin mononucleotide

Sequence	apparent Kd [1] [nM]	apparent Kd [2] [nM]	apparent Kd [3] [nM]	apparent Kd [4] [nM]
UCUUGACAUGAGGAUCACCCAUGUCAGGAUAUAGUAGGACAAAUAAAUAAAAGUUCUACUAGAAGGGAUAUGGG	24.9	46.8		
UUUCUCGUUGUGAGGAUAUCGUUUUUGUUUUGGAUCGAGAAGGCACAUGAGGAUCACCCAUGUUUGUUGUGGUU	119	87.7		
GGACAUUUACAGAAGGGCAAGUUAGAUAGUGAAUAUUUAGUUCUGACUUGCAGGAUAUGUUGAACAUGAGGAUCACCCAUGUCC			14.4	10.6
UUUCUUGGGCAAGGAUAUCCUGUGCGGUUCUGGCUCGUGUCUGUCACAUGAGGAUCACCCAUGUGGGAGAAGGUGCCUGCGGUC	6.13	6.1		
GACAUACAUGAGGAUCACCCAUGUUCAAACGAACAAGGAUAUGUGUGGAAACCAUACUAUACAGAAGGUGUCUGUC			81.7	97.7
AAAAUACAUGAGGAUCACCCAUGUCAGGAUAUGCUAAAAAAAAAAUUAAAAAAAAAAUGUAGAAGGGACUAAAA	99	106		
ACGUGACAUGAGGAUCACCCAUGUGAGGAUAUCUGGAUAAUUUUUAUUUUAGAUAUCCAGAGAAGGCACAUGUU	206	173		
GCAUGCAAGUAGAAGGGCAGAUAUUUUGAUACUGCAGGAUAUGCAGAAUCAUAUCCACAUGAUAACAUGAGGAUCACCCAUGUA	33.7	26.1		
GUAUCAUACCAAGGAUAUUUAGGACUUGGAUAGACAUGAGGAUCACCCAUGUGGCGUUAGUCACGGGAGAAGGUGGUAUGAUAC			103	20.7
AAAAGCUAAGGAUAUACAUGAGGAUCACCCAUGUACACCGGUACGGGUGCGAACUCCUGUAGAAGGUGGGAUAA	148	159		
AACAAUCACAUAGGAUAUAGAAUAUUAUAUUUUUACAUGAGGAUCACCCAUGUUUUAUUGGGAUUCUAGAAGGAUGAGUAAUAA			162	90.8
UUGAUAAGGAGAGGAUAUUGACAUGAGGAUCACCCAUGUACAUGGGAGUAUUUACUGAAUUCUUACGAGAAGGCUUACAUAUUU	165	115		
GCGAUGAUCGAGAAGGCCACUACAUGAGGAUCACCCAUGUCGUGGUGUAUUGGAGGAUAUCGAUUGGCGCCUUAUGAGGACAUG	5.49	8.22		
GUUUCGGGAGGAUAUGCGUGGAUUGUUCUCGUAUGUUGUUUACAUGAGGAUCACCCAUGUAGAAGGUCUGGAGC	170	136		
UGGUACUAGGGAGGAUAUGGGAAGAUACAUGAGGAUCACCCAUGUUUAAGAAUGCCGAGAGGCAACUAGAAGGCCCUCGUACCU			432	20.1
AGCUGGAGAGGAUAUACGUGAGUGAUAAAAGUCUGAUAACUACAUGAGGAUCACCCAUGUAGAAGGCUCUGGCA	66.2	19.4		
AAACAUGUCCGAGGAUAUCUGGAAACAUUUUCAAGAGAAGGCGGACAUGAGGAUCACCCAUGUCUCUCCUCAUCAAGUACAAAU	7.33	46.3		
UGGUACAUGGGAGGAUAUGGGUAGAUAACAUGAGGAUCACCCAUGUUAAGAAAUGCCGAAAGGCACUAGAAGGCCCAUGUACCU			637	46.7
AAUGCGGCAGGAUAUACAUGAGGAUCACCCAUGUAGAUCAGAUAUAUGGUCGAGCCAUGUAGAAGGGCCGCAAA	30.8	110		
UUGGACGUCGUAGGAUAUGUAGGAUAUUCCUACAUGAGGAUCACCCAUGUUGACAUGGAAGAUGGACAGAAGGACGAUGUCCAU			983	42.1
GUACCUUAUGAGAAGGCGAUCAUAAAACGUGAUCGAGGAUAUCAUGAAAACAUGAGGAUCACCCAUGUAUGGGUAUUAUGGUAC			36	19.3
AGAUGACAAAGUCAUCUCGCUUUGACAUGAGGAUCACCCAUGUAGGAUAUAUUACUCAAAGAGUAAUAGAAGGACAUGUGUCUG	49	155		
GAGCGAAAGCUCAAUGUCGAUAGCAGAAGGACAUGUAAAACCAUGAAAACAUGAGGAUCACCCAUGUAGGAUAUGCUAUCGACU	9.7	95.8		
AAGAAGUCAGGAUAUCCUGCUCGUCACUUGCGUGAUGAGUAGGAGAAGGGACAUGAGGAUCACCCAUGUAAAGU	51.1	56.2		
AAUAUAAGAGCUGGUCUCAAAAGAACAUGAGGAUCACCCAUGUAGGAUAUCAGCACGAUAAGUGCUGAGAAGGACAUCCAGCUC	14.5	18.6		
UGUCGGAGCAGAGGAUAUUACAUGAGGAUCACCCAUGUAUGAACCAAUAGCUGGAAACAGCAAUGAAAGAAGGCUGCUCCGACA	5.38	5.13		
AAUAAGUGAGGAUAUACGUCUGGACCCGGGAGGGCUAUAUAACAUGAGGAUCACCCAUGUAGAAGGCACAAUAA	13.9	15.9		
CACGGGUCAGGAUAUUGUUAGUUUAGUUGUUUGUAUUAGUUCGAGAAGGGACAUGAGGAUCACCCAUGUGGUCA	285	269		

Sequence	apparent Kd [1] [nM]	apparent Kd [2] [nM]	apparent Kd [3] [nM]	apparent Kd [4] [nM]
UUUUUACUUGCAGGAUAUGGAGACAUGAGGAUCACCCAUGUAUGAUAAGCUAAAUUAUGCUGUGGCCAGAAGGGUAUUGUUCUU			72	52.9
UCUCGAUGUGUAGGAUAUCUGAUUACUAUGACAAGAGAAGGGCACAUGAGGAUCACCCAUGUGGAGGACCACUGGUUCAGAUUA	31.2	49.3		
GGGUACAUCGGAGGAUAUCAUGUAAAUACAUGAGGAUCACCCAUGUCGAUGGAGACAUCGGAGAUUGAGAAGGCCGAUGUGCCG			145	9.5
CCCGUCAUCGAGAAGGCCUCAACAUGAGGAUCACCCAUGUUGUAAUAUGGGAGGAUAUCGAUGAUACAGCUACGUUUCGUAGGG			17.3	6.33
GGUACCAUCACAGGAUAUGCUUUCCUUUGGGAAGCAGAAGGGUGUAACAUGAGGAUCACCCAUGUGGUGCCAGGGCGUGAGCCC			470	42.6
GGUCGUCAAGUCAGGAUAUCGUUUGGUCGGUGUGGCGAGAAGGGACAUGAGGAUCACCCAUGUCGUCUCAUCAG	27	29.9		
GUGCCGUUGGCUCGACGACCGCUGCAGGAUAUCACAUGAGGAUCACCCAUGUGACUCUGCCCAUGUGAGAAGGGCGGCUGUGUG	18.9	34.7		
GAAUAAUUGAUCCAAUAUAACAACAUGAGGAUCACCCAUGUGCAGGAUAUCGUAUUUAUUAUAUACGAGAAGGGCAAGAACUGU	343	475		
UCUUAUUGCAAGGAUAUGCAAAUUAUUAUUAAAGCAGAAGGUGCAACAUGAGGAUCACCCAUGUUUCCGGGAAA	25.2	104		
GCCAGGAUGUAAGGAUAUGCUGAGGAUAACUCAGCAGAAGGUACAUGAGGAUCACCCAUGUAAUCCUAAUAAUAAUAACCUGGC	11.5	17.4		
GUCAGCUCGUGAGGAUAUACAACACUGCUUCGGCAGUGUAUUCAGAUCACAUGAGGAUCACCCAUGUAGAAGGCACGAGCUGAU	12.8	206		
GGACAUGUCGUCUACAUGAGGAUCACCCAUGUCGAUAGACAUGAGGAUAUCGAUACAAAUUGUAUCGAGAAGGCAUGCAGGUCC			18.7	17.7
UAAGUUGAGGAGAAGGGAGCACAUGAGGAUCACCCAUGUGGUCCUUUGUGCUCAGGAUAUCCAUGGAGCUCCGUCGCGUUCCAU	4.49	3.32		
AAAAAGUCAGGAUAUACGAAAAAAAAAAAAAAAAAAAAAAAGUAGAAGGGACAUGAGGAUCACCCAUGUGAAAA	74.7	39.3		
AGGGCUUAAUGGCCCUAUGAGAUGAGAAGGGUAGGAGGGUGGAAGUACAUGAGGAUCACCCAUGUACAGGAUAUCAUGCCGAUU	6.32	6.07		
AAGCGGGCAGGAUAUGCGUACUCACGGGAAAACUGAAUGGUACAUGAGGAUCACCCAUGUAGAAGGGCUUUGAA	48.4	36.3		
CAAUUCCGAGGAUAUACAUGAGGAUCACCCAUGUCGGGCCUCAGCGUUUAGCGCUUAAGUAGAAGGUGGGUUUC	40.7	54.5		
CCUGUACAUGAGGAUCACCCAUGUUAGGAUAUCUCGCCGUCGGCUUGCCGACGGUAUUAGAGAAGGGACAAGGG	32.3	37.6		
UUAUUGGUAGUGAGGAUAUCGGUUUGAUAGAUAUUCGAGAAGGCACAUGAGGAUCACCCAUGUAAGAUUGGGAA	201	196		
UGUUGUAUUACAGGAUAUCUAUUGUUUUUAAUUAGAGAAGGGUAUUCACAUGAGGAUCACCCAUGUAUAUACGAGGAAGUUGUG			50.5	53.4
GAGUGACACCAGAAGGGCCAGGAAAGAACACUGGUAGGAUAUGGAGCGCCCUCGUAACGACCGACAUGAGGAUCACCCAUGUCC			117	28.1
GGAGAGUUCACAGGAUAUCAUGGGUAGUUAUUUUGAGAAGGGUGAACAAGGAACAUGAGGAUCACCCAUGUAUCCUGGGAGGGC			24.4	36.8
GGACGCGUAGGAUAUGCAAUCGAAGUCGAGUUUUCUGGUGGACAUGAGGAUCACCCAUGUAGAAGGAUGUAGCA	44.2	33.4		
UGAUCCGCAUCGGCGCACAAGACAUGAGGAUCACCCAUGUACAGAAGGCGAAAAGCGAAGGCGGUCGAGGAUAUGUACCUACGG	6.92	15.7		
AAAGGCCGAGGAUAUACAUGAGGAUCACCCAUGUGGACUCUGCAGAAUUGAUACCUUGGUAGAAGGUGGACCGG	23	18.4		
GGAUCAAUAGUCCACAUGAGGAUCACCCAUGUAGUAUUUUACAAGGAUAUGGUGGGACUUCGUGGCCAGAAGGUGUAAAGGAUC			194	99.7
GUCGAUCACCAGAAGGACAUGAGGAUCACCCAUGUAGGAUAUGGGUAAGACGUCACAUUGGCGUGCAAACGUUUGCGUUCGUAC			11.9	6.42
